pKd, pKi: −log10 of the molar value. Calls of active or inactive are those of the source. The calls are words filed in the database; no cut-off is given here.

The target in assay [1] is T1, Ribonucleoside-diphosphate reductase large subunit (Homo sapiens) (UniProt P23921).
T1 sequence (whole entry): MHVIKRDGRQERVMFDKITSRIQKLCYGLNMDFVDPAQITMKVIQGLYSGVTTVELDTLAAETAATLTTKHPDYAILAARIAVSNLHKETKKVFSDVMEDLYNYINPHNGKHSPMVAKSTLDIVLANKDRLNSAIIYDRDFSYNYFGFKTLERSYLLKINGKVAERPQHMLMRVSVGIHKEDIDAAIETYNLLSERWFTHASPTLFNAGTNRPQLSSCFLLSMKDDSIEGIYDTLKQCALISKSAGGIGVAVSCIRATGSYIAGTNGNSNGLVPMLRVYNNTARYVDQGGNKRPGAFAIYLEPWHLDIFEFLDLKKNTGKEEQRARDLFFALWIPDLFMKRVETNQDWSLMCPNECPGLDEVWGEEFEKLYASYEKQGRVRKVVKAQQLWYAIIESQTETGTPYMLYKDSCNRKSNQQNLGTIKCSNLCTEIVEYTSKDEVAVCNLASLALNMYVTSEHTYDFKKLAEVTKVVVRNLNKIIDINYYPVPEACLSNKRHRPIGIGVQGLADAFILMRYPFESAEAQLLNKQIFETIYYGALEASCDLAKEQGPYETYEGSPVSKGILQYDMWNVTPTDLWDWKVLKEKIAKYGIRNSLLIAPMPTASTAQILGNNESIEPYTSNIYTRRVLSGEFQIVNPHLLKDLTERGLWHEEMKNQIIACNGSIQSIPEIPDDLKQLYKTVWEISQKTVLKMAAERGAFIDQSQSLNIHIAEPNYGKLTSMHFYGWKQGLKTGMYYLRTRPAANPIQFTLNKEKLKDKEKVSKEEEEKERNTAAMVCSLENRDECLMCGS
Nature of the assay: Inhibition of RRM1 in human U2OS cells assessed as gammaH2AX induction after 2 hrs by FITC/propidium iodide-staining based flow cytometry in presence of SCH900776. It counts as cell-based. The gist of the method: (§1)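 U2OS cells were given titrated compound overnight, then kept with or without 0.5 uM SCH 900776 for a further 2 h in the compound's presence. Cells were fixed and permeabilized in 70% ethanol, stained with FITC anti-γH2AX antibody and counterstained with propidium iodide. Read-out was flow cytometry or imaging, given as % γH2AX-positive cells.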
For orientation: A flow cytometer gives signals particle by particle.

In assay [2] the target is T1, Ribonucleoside-diphosphate reductase large subunit (Homo sapiens). Nature of the assay: Inhibition of RRM1 in human U2OS cells assessed as gammaH2AX induction at 0.5 to 125 uM after 2 hrs by FITC/propidium iodide-staining based flow cytometry in presence of SCH900776. Type of assay: cell-based. Put shortly: as §1
The target is the same in assay [3]. The assay is described as follows: Inhibition of RRM1 in human U2OS cells assessed as gammaH2AX induction at 0.5 to 125 uM after 2 hrs by FITC/propidium iodide-staining based flow cytometry in absence of SCH900776. It counts as cell-based. Put shortly:
as §1

Assay [4] can be described thus: Binding affinity to yeast RRM1 assessed as reduction of unbound compound level by line-broadening NMR spectroscopy. Set-up: species or system Saccharomyces cerevisiae.
The test system of assay [5] is Saccharomyces cerevisiae. The assay is described as follows: Binding affinity to yeast RRM1 assessed as reduction of free compound level by line-broadening NMR spectroscopy relative to control. Set-up: scale not given: the % may be the effect or the level left.
The subject of assay [6] is Saccharomyces cerevisiae. Nature of the assay: Binding affinity to yeast RRM1 assessed as reduction of unbound-compound level at 200 uM by NOESY-spectroscopy.
Assay [7] in a line: Competitive binding affinity to yeast RRM1 assessed as reduction in CDP NMR signals by STD-NMR spectroscopy. Set-up: species or system Saccharomyces cerevisiae.
Assay [8] concerns the target T2, Ribonucleotide reductase (Homo sapiens) (UniProt P23921+Q7LG56). Nature of the assay: Inhibition of human RRM1/RNR2 activity using CDP as substrate assessed as reduction of dCDP production at 100 uM preincubated for 30 mins followed by substrate addition measured after 1 hr by NMR spectroscopy. It counts as protein-complex assay. Put shortly:
(§2)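 Human RRM1 and RNR2 were run at 27 °C in 50 mM d-Tris in D2O, pH 7.6, with 10 mM d-DTT. Compound was preincubated 30 min with active enzyme and 1 mM ATP. CDP was then added to start the reaction, which was heat-quenched after 1 h. 1H NMR measured dCDP formed and CDP consumed against control spectra. Controls were dATP, didox and gemcitabine diphosphate.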

Assay [9] has as its target T1, Ribonucleoside-diphosphate reductase large subunit (Homo sapiens). The assay is described as follows: Inhibition of RRM1 in human CEM cells assessed as depletion of dATP level at 1 uM after 2 hrs by HPLC analysis. It counts as cell-based. The conditions noted are these: CCRF-CEM. Put shortly: (§3)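 CEM cells were treated for 2 h, with untreated cells as control. Pellets were taken up in ice-cold water and deproteinized with an equal volume of 6% TCA. Supernatants were neutralized with NH4OH, then run on ion-pair HPLC (tetrabutylammonium hydroxide/KH2PO4, pH 7.0 gradient) with UV detection at 260 nm. Pool levels are peak AUC, in triplicate.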

For assay [10], the target named is T2, Ribonucleotide reductase (Homo sapiens). The assay is described as follows: Inhibition of human RRM1/RNR2 activity using CDP as substrate assessed as reduction of CDP consumption at 100 uM preincubated for 30 mins followed by substrate addition measured after 1 hr by NMR spectroscopy. Type of assay: protein-complex assay. The gist of the method:
as §2

Assay [11] addresses T1, Ribonucleoside-diphosphate reductase large subunit (Homo sapiens). Nature of the assay: Inhibition of RRM1 in human CEM cells assessed as depletion of dCTP level at 1 uM after 2 hrs by HPLC analysis. It counts as cell-based. The conditions noted are these: CCRF-CEM. Put shortly:
as §3

Assay [12] has the same target. The assay is described as follows: Inhibition of RRM1 in human CEM cells assessed as depletion of dGTP level at 1 uM after 2 hrs by HPLC analysis. It counts as cell-based. The conditions noted are these: CCRF-CEM. The gist of the method:
as §3

A word on the inhibition: it is the share of the control response that was lost under treatment. Turning to `Nc1ccn([C@@H]2O[C@H](CNCc3ccco3)[C@@H](O)C2(F)F)c(=O)n1`, the inhibition entry in assay [1] is “Dose-dependent effect”. The inhibition entry in assay [2] and in assay [3] was “Active” throughout.

On to `C[C@H](NC[C@H]1O[C@@H](n2ccc(N)nc2=O)C(F)(F)[C@@H]1O)c1ccnn1C`, for which the inhibition entry in assay [1] is “Dose-dependent effect”. Further, the inhibition result in assay [2] and in [3] was “Active” throughout.

For `Nc1ccn([C@@H]2O[C@H](CNCCN3CCCC3=O)[C@@H](O)C2(F)F)c(=O)n1`, the inhibition result in assay [1] was “Dose-dependent effect”. In addition, the inhibition result in assay [2] and in assay [3] was “Active” throughout.

As for `Nc1ccn([C@@H]2O[C@H](CO)[C@@H](O)C2(F)F)c(=O)n1`, the inhibition entry in assay [2] and in assay [3] was “Active” each time.

Broadly, the pKd is the Kd on a negative log10 scale, so that one unit is a factor of ten. Broadly, the pKi is −log10 of the Ki, conventionally taken in molar units. On to `Nc1ccn([C@@H]2O[C@H](CN3CCn4nccc4C3)[C@@H](O)C2(F)F)c(=O)n1`, for which the inhibition entry in [1] was “Dose-dependent effect”; in assay [8], 32%; in assay [10], 32%. For the same compound, the pKd in [4] is 3.70. Further, the inhibition result in assay [2], in [3], in [9], in assay [11] and in assay [12] was “Active” each time. Moreover, the Activity with Saccharomyces cerevisiae [5] was determined as 27%. In addition, in the assay on Saccharomyces cerevisiae [6], the outcome was Active. Moreover, in assay [7], the pKi was 3.82.
